Source: PubChem (several laboratories)
Hits are enriched below; roughly 4.7% of the tested compounds scored in any of these assays.
MrgX1 allo act – human MrgX1 positive allosteric modulation, primary screen. B-score at 10 µM. 310,000 tested, 0.63% active. Q96LB2. MrgX1-HEK293, Fluo-4 calcium flux, FDSS; hits give high values. AID 588675;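 active = plate-corrected calcium response at least 3 library SD above typical, normal starting fluorescence, not activating the receptor alone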;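 also: compound read alongside a low EC10 to EC30 dose of BAM8-22 agonist; peak minus trough fluorescence over baseline measured at the second addition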
RGS4 pot – RGS4 potentiation or activation; HEK293 M3R/inducible RGS4, carbachol calcium flux Fluo4; hits give low values; 310,000 tested, 0.92% active; B-score at 10 µM;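 active = B-score of the integrated calcium signal more than 4 SD below the library mean, with starting fluorescence not abnormally high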;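 also: negative B-score means reduced calcium response which marks RGS4 activation or potentiation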
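Assay system: HEK293 FlpIn-TREx cells, stable M3R, doxycycline-inducible RGS4 / Probe or stimulus: carbachol, ECmax concentration / Times: overnight RGS4 induction, 30 min dye load 37 °C, 20 min compound RT / Signal: kinetic calcium fluorescence imaging with Fluo4-AM dye, 2 µM / Measure: Agonist-evoked peak-minus-minimum fluorescence over baseline, integrated ratio, B score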
MrgX1 agonist – human MrgX1 receptor agonism, primary screen; Q96LB2; MrgX1-HEK293 cells, Fluo-4 calcium fluorescence, agonist mode; hits give high values; B-score at 10 µM; 310,000 tested, 0.44% active; AID 588627;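 active = calcium response B-score plate-corrected fluorescence ratio at least 3 library SD, with starting fluorescence B-score inside 5 SD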
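Test system: Stable human MrgX1 HEK293 cell line | Schedule: Overnight plating before 1 h dye loading | Read-out basis: Baseline-normalised fluorescence change ratio, B-scored | Detection: Kinetic calcium dye fluorescence, Fluo-4 NW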
KCC2 mod – modulators of human KCC2 chloride dependent transport. Q9H2X9. KCC2 cells, thallium flux FluoZin-2 fluorescence. B-score of Tl+ flux slope (higher = more flux/activation; lower = inhibition) at 10 µM. 190,000 tested, 2.2% active. AID 1456;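 active = thallium flux slope and its plate-corrected score both differing from the plate sample mean at a set confidence after two filtering rounds, in either direction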;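 also: slope of fluorescence scaled to starting intensity during 10 to 20 s after thallium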
MrgX1 antagonist – blocks BAM8-22 activation of human MrgX1 receptor; Q96LB2; MRGX1-HEK293 calcium flux, Fluo-4, BAM8-22 antagonism; hits give low values; B-score at 10 µM; 310,000 tested, 1.3% active; AID 588676;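 active = calcium-response B-score plate-corrected more than 3 library SD below zero, starting fluorescence within 5 deviations, no agonist response on first addition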;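 also: peak minus trough fluorescence over baseline after final BAM8-22 challenge near maximal dose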
RGS4 block – inhibitors of human RGS4; B-score at 10 µM; AID 463165; HEK293 M3R/RGS4 inducible, Fluo-4 calcium flux; hits give high values; triggered by carbachol at its EC20; 310,000 tested, 0.45% active;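 active = B-score, a plate-corrected calcium signal, over three deviations above library mean, with baseline fluorescence within five deviations of library mean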;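 also: RGS4 expression induced by doxycycline in cells with stable M3 receptor; B-score is computed from the integrated fluorescence ratio over baseline after carbachol; higher B-score means a larger calcium signal and so more RGS4 inhibition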
* hit, by the source's call.

Results for Cc1sc2nc(CSc3nnc(Cc4cccs4)n3C3CCCCC3)[nH]c(=O)c2c1C ?
MrgX1 allo act: inactive; RGS4 pot: inactive; MrgX1 agonist: inactive; MrgX1 antagonist: inactive; RGS4 block: inactive

Results for O=C(CCS(=O)(=O)Cc1ccccc1)Nc1ncc([N+](=O)[O-])s1 ?
MrgX1 allo act: inactive; RGS4 pot: inactive; MrgX1 agonist: inactive; MrgX1 antagonist: inactive; RGS4 block: inactive

How did O=C(CCCC(=O)N(CC(=O)NC1CCCCC1)c1ccccc1F)Nc1ccccn1 do in these assays?
MrgX1 allo act: inactive; RGS4 pot: inactive; MrgX1 agonist: inactive; MrgX1 antagonist: inactive; RGS4 block: inactive

What do the screens show for `O=C(Nc1nc(-c2ccc(F)c(F)c2)cs1)c1cc([N+](=O)[O-])ccc1N1CCOCC1`?
MrgX1 allo act: inactive; RGS4 pot: inactive; MrgX1 agonist: inactive; KCC2 mod: -0.265; MrgX1 antagonist: inactive; RGS4 block: inactive

What do the screens show for `Cc1ccc(N2C(=O)N(CC(=O)Nc3cccc(Cl)c3)C(=O)C2C)cc1` (centres undefined)?
MrgX1 allo act: inactive; RGS4 pot: inactive; MrgX1 agonist: inactive; MrgX1 antagonist: inactive; RGS4 block: inactive

How did COc1ccc(/C=C2\CCCC3C2=NN(C(=O)COC(=O)CNC(=O)c2ccccc2)C3c2ccc(OC)cc2)cc1 (centres undefined) do in these assays?
MrgX1 allo act: inactive; RGS4 pot: inactive; MrgX1 agonist: inactive; KCC2 mod: 0.565; MrgX1 antagonist: inactive; RGS4 block: inactive

What do the screens show for `COC(=O)C1=NN(C(=O)c2cccc(Cl)c2)C(O)(C(C)(C)C)C1` (centres undefined)?
MrgX1 allo act: inactive; MrgX1 agonist: inactive; KCC2 mod: 51.4*; MrgX1 antagonist: inactive

How did CCCCNC(=S)NC(=O)c1ccc(Cl)cc1Cl do in these assays?
MrgX1 allo act: inactive; RGS4 pot: inactive; MrgX1 agonist: inactive; KCC2 mod: 5.3*; MrgX1 antagonist: inactive; RGS4 block: inactive

How did O=C(NCCCNC(=O)c1cc(Cl)ccc1Cl)c1cnccn1 do in these assays?
MrgX1 allo act: inactive; RGS4 pot: inactive; MrgX1 agonist: inactive; MrgX1 antagonist: inactive; RGS4 block: inactive

What do the screens show for `COc1cc(/C=N/NC(=O)c2ccc(CSc3nc4ccccc4[nH]3)cc2)ccc1O`?
MrgX1 allo act: inactive; RGS4 pot: inactive; MrgX1 agonist: inactive; KCC2 mod: -2.17; MrgX1 antagonist: inactive; RGS4 block: inactive

What do the screens show for `O[C@@H]1CN(Cc2ccccc2Cl)CC[C@H]1N1CCOCC1`?
MrgX1 allo act: inactive; RGS4 pot: inactive; MrgX1 agonist: inactive; MrgX1 antagonist: inactive; RGS4 block: inactive

What do the screens show for `Cc1csc(SCC(=O)Nc2nc(-c3ccccc3)cs2)n1`?
MrgX1 allo act: inactive; RGS4 pot: inactive; MrgX1 agonist: inactive; MrgX1 antagonist: inactive; RGS4 block: inactive

What do the screens show for `COc1cccc(NC(=S)NC(=O)/C=C/c2ccc(F)cc2)c1`?
MrgX1 allo act: inactive; RGS4 pot: inactive; MrgX1 agonist: inactive; MrgX1 antagonist: inactive; RGS4 block: inactive

What do the screens show for `CC1CCCCC1NC(=O)c1ccc(NC2=NC3CS(=O)(=O)CC3S2)cc1` (centres undefined)?
MrgX1 allo act: inactive; RGS4 pot: inactive; MrgX1 agonist: inactive; MrgX1 antagonist: inactive; RGS4 block: inactive

How did COc1cccc(/C=C/C(=O)OCC(=O)c2ccc3c(c2)NC(=O)CO3)c1OC do in these assays?
MrgX1 allo act: 11.4*; RGS4 pot: inactive; MrgX1 agonist: inactive; KCC2 mod: -0.0218; MrgX1 antagonist: inactive; RGS4 block: inactive

How did Cc1ccc(-n2cc(-c3ccccc3)c3c(N4CCOCC4)ncnc32)cc1 do in these assays?
RGS4 pot: -7.28*; KCC2 mod: -0.862; RGS4 block: inactive

What do the screens show for `S=c1[nH]nc(-c2ccco2)n1/N=C/c1cccc(Cl)c1Cl`?
MrgX1 allo act: inactive; RGS4 pot: inactive; MrgX1 agonist: inactive; KCC2 mod: 48.8*; MrgX1 antagonist: inactive; RGS4 block: inactive

What do the screens show for `COc1cccc(N/C=C/C(=O)c2ccc(OC)c(OC)c2)c1`?
MrgX1 allo act: inactive; RGS4 pot: inactive; MrgX1 agonist: inactive; MrgX1 antagonist: inactive; RGS4 block: inactive

Results for C/C(=N\NC(=O)Cn1nc(C)c([N+](=O)[O-])c1C)c1ccco1 ?
MrgX1 allo act: inactive; RGS4 pot: inactive; MrgX1 agonist: inactive; KCC2 mod: -0.32; MrgX1 antagonist: -5.92*; RGS4 block: inactive

What do the screens show for `CC(CN1CCCCC1)OC(=O)c1ccc2c(c1)OCO2` (centres undefined)?
MrgX1 allo act: inactive; RGS4 pot: inactive; MrgX1 agonist: inactive; KCC2 mod: 2.3; MrgX1 antagonist: inactive; RGS4 block: inactive

What do the screens show for `COc1cccc(-c2cc3c(-n4cccc4)ncnc3o2)c1`?
MrgX1 allo act: inactive; RGS4 pot: -7.12*; MrgX1 agonist: inactive; MrgX1 antagonist: inactive; RGS4 block: inactive

How did O=C(c1ccc(Cn2cc(Br)cn2)cc1)N1N=C(C(F)F)CC1(O)C(F)F (centres undefined) do in these assays?
MrgX1 allo act: inactive; RGS4 pot: -7.88*; MrgX1 agonist: inactive; KCC2 mod: -0.365; MrgX1 antagonist: inactive; RGS4 block: inactive

How did Cc1ccc(C(CNS(=O)(=O)c2ccc(Br)cc2)N2CCN(C)CC2)cc1 (centres undefined) do in these assays?
MrgX1 allo act: inactive; RGS4 pot: inactive; MrgX1 agonist: inactive; MrgX1 antagonist: inactive; RGS4 block: inactive

What do the screens show for `CCOC(=O)C1CCN(S(=O)(=O)c2ccc3c(c2)CC(=O)N3C)CC1`?
MrgX1 allo act: inactive; RGS4 pot: inactive; MrgX1 agonist: 38.8*; MrgX1 antagonist: inactive; RGS4 block: inactive

What do the screens show for `CCCCn1c(SCC(=O)NCc2ccco2)nc2ccccc2c1=O`?
MrgX1 allo act: inactive; RGS4 pot: inactive; MrgX1 agonist: inactive; KCC2 mod: 9.11*; MrgX1 antagonist: inactive; RGS4 block: inactive

How did CC(=O)n1c(-c2ccccc2)c(CO)c2ccccc21 do in these assays?
MrgX1 allo act: 21.6*; RGS4 pot: inactive; MrgX1 agonist: inactive; MrgX1 antagonist: inactive; RGS4 block: inactive

What do the screens show for `CC(=O)Oc1c(C)cc(Cl)cc1C(=O)Nc1ccc([N+](=O)[O-])cc1Cl`?
MrgX1 allo act: inactive; RGS4 pot: inactive; MrgX1 agonist: inactive; KCC2 mod: 0.224; MrgX1 antagonist: -4.97*; RGS4 block: inactive

Results for C(=Nc1cccc2c(N=Cc3ccco3)cccc12)c1ccco1 ?
MrgX1 allo act: inactive; RGS4 pot: inactive; MrgX1 agonist: 39*; KCC2 mod: 0.187; MrgX1 antagonist: inactive; RGS4 block: inactive
